# Source: ChEMBL document CHEMBL3085721, “Nonhydrolyzable ATP analogues as selective inhibitors of human NPP1: a combined computational/experimental study” (J Med Chem, 2013)
# Calls of active or inactive are those of the source. The calls are words filed in the database; no cut-off is given here.
# Experiments:
# [1] = target: T1, Ectonucleotide pyrophosphatase/phosphodiesterase family member 3 (Homo sapiens) (UniProt O14638); assay: Inhibition of NPP3 in human HTB-85 cells assessed as production of p-nitrophenol using pnp-TMP at 100 uM measured after 20 mins by spectrophotometry; format: cell-based
# T1 sequence (whole entry): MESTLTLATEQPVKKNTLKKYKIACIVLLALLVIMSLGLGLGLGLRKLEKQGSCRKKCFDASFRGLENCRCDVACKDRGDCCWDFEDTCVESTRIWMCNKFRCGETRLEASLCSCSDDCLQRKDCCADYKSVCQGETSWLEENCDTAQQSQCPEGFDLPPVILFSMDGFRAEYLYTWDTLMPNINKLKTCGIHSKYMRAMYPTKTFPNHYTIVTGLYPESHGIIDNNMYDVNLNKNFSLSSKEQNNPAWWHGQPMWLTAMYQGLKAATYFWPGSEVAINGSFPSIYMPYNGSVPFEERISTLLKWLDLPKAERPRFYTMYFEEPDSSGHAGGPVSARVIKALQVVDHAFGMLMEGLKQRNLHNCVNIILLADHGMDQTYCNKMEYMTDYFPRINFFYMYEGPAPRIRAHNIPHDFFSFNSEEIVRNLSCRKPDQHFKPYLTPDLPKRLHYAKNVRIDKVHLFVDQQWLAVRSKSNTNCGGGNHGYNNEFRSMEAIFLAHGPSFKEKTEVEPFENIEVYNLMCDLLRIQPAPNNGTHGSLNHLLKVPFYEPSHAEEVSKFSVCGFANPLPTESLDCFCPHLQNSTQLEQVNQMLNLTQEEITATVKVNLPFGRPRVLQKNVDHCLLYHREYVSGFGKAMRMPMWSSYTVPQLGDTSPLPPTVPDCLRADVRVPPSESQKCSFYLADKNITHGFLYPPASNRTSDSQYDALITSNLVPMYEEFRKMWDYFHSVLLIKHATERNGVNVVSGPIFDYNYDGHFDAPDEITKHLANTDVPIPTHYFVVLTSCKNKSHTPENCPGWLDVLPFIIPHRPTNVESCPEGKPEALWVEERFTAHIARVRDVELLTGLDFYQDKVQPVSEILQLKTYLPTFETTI
# Procedure, shortened: (§1)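 Intact osteocarcinoma HTB85 (SaOS-2) cells in 24-well plates, 0.5 mL incubation mixture, analogue and pnp-TMP each at 100 μM. After 20 min an aliquot was read for p-nitrophenol at 410 nm. Substrate alone set as 100%. Mean ± SD of three experiments in triplicate.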
# [2] = target: T2, Ectonucleotide pyrophosphatase/phosphodiesterase family member 1 (Homo sapiens) (UniProt P22413); assay: Inhibition of human NPP1 expressed in COS7 cells assessed as production of p-nitrophenol using pnp-TMP as the substrate preincubated at 100 uM for 3 mins before substrate addition measured after 15 mins […]; format: cell-based; details: COS-7
# T2 sequence (whole entry): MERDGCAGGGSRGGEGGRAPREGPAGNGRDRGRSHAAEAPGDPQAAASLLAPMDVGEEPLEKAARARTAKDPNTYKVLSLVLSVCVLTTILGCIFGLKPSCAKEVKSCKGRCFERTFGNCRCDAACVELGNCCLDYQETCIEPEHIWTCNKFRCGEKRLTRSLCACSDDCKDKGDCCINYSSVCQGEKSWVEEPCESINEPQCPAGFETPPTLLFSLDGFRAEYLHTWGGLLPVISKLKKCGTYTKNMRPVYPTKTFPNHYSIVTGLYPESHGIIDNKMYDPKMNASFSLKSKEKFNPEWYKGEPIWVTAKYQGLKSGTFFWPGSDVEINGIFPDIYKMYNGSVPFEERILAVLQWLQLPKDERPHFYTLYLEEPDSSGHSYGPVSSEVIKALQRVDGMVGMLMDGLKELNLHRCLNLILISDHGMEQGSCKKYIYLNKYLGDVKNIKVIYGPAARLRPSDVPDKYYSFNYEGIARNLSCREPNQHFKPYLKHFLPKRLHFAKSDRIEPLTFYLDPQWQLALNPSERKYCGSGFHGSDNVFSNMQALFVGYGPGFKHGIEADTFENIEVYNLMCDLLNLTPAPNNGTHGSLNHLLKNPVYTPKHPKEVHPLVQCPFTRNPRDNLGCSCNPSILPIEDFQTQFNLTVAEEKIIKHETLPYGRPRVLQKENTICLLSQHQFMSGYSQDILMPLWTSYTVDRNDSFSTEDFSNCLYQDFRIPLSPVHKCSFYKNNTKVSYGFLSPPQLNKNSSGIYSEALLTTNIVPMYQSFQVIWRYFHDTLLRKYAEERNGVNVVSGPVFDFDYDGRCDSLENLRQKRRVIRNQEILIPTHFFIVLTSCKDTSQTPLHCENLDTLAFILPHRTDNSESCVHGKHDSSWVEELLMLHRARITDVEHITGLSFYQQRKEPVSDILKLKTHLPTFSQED
# Procedure, shortened: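 Crude extracts of COS-7 cells transiently transfected with human NPP1 or NPP3, preincubated 3 min at 37 °C in 1 mM CaCl2, 140 mM NaCl, 5 mM KCl, 50 mM Tris pH 8.5 with analogue at 100 μM. Reaction started with 100 μM pnp-TMP; p-nitrophenol at 410 nm after 15 min. Activity without analogue set as 100%. Mean ± SD of 3−6 experiments in triplicate.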
# [3] = target: T2, Ectonucleotide pyrophosphatase/phosphodiesterase family member 1 (Homo sapiens); assay: Inhibition of NPP1 in human HTB-85 cells assessed as production of p-nitrophenol using pnp-TMP at 100 uM measured after 20 mins by spectrophotometry; format: cell-based; procedure, shortened: as §1
# [4] = target: T3, Ectonucleoside triphosphate diphosphohydrolase 1 (Homo sapiens) (UniProt P49961); assay: Inhibition of human NTPDase1 assessed as amount of inorganic phosphate released using ATP as the substrate preincubated at 100 uM for 3 mins before substrate addition after 15 mins by malachite green reagent method
# T3 sequence (whole entry): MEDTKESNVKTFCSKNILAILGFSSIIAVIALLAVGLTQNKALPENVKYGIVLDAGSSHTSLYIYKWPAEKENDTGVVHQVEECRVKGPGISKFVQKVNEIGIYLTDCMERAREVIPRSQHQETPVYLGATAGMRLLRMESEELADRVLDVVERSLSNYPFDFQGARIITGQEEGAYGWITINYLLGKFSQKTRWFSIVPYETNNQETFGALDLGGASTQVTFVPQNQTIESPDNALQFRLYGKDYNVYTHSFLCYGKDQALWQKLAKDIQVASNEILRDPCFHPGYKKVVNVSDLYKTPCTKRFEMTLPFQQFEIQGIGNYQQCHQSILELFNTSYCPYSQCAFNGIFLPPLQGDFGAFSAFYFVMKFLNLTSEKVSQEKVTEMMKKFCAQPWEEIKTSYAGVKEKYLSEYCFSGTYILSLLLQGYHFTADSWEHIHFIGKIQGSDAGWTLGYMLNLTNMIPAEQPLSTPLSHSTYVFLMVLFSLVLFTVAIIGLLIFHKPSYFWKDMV
# Procedure, shortened: (§2)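 Crude extracts of COS-7 cells transiently transfected with human NTPDase1, -2, -3 or -8, preincubated 3 min at 37 °C in Tris-Ringer medium pH 7.4 with analogue (final 100 μM). Started with 100 μM ATP, stopped after 15 min with malachite green; released Pi read at 630 nm. ATP alone set as 100%. Mean ± SD of 3−6 experiments in triplicate.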
# [5] = target: T4, Ectonucleoside triphosphate diphosphohydrolase 3 (Homo sapiens) (UniProt O75355); assay: Inhibition of human NTPDase3 assessed as amount of inorganic phosphate released using ATP as the substrate preincubated at 100 uM for 3 mins before substrate addition after 15 mins by malachite green reagent method; procedure, shortened: as §2
# T4 sequence (whole entry): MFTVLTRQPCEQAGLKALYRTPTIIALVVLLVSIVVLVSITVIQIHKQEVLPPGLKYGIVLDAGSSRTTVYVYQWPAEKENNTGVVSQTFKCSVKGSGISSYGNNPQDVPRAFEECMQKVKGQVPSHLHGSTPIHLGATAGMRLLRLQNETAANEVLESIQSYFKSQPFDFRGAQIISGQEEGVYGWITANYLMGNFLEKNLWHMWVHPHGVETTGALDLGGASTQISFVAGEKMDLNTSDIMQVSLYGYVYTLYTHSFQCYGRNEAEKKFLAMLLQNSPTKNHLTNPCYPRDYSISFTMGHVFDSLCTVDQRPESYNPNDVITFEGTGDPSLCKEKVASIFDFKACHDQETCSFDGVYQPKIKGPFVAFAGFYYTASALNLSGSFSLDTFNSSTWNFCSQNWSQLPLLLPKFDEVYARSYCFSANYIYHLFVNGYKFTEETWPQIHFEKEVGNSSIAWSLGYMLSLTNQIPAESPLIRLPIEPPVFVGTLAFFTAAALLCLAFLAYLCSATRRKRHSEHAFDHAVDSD
# [6] = target: T2, Ectonucleotide pyrophosphatase/phosphodiesterase family member 1 (Homo sapiens); assay: Competitive inhibition of human NPP1 expressed in COS7 cells assessed as production of p-nitrophenol using pnp-TMP as the substrate preincubated at 25 to 100 uM for 3 mins before substrate addition measured after 15 mins by Dixon/Cornish Bowden method; format: cell-based; details: COS-7
# Procedure, shortened: (§3)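 Crude protein extract from COS-7 cells transiently transfected with human NPP1 (sonicated, debris cleared at 300g), preincubated 3 min at 37 °C with inhibitor (0, 25, 50, 100 μM) in 1 mM CaCl2, 140 mM NaCl, 5 mM KCl, 50 mM Tris pH 8.5. pnp-TMP (25, 50, 100 μM) added; p-nitrophenol read at 410 nm after 15 min. Ki,app and inhibition type from Dixon and Cornish-Bowden plots, three independent experiments.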
# [7] = target: T5, Ectonucleotide pyrophosphatase/phosphodiesterase family member 1 (Homo sapiens, UniProt P22413); assay: Mixed type inhibition of human NPP1 expressed in COS7 cells assessed as production of p-nitrophenol using pnp-TMP as the substrate preincubated for 3 mins before substrate addition measured after 15 mins by Dixon/Cornish Bowden method; format: cell-based, COS-7; details: read-out: Ki(app); procedure, shortened: as §3
# T5 sequence (P22413 whole entry): T2 sequence (whole entry)
# [8] = target: T6, Ectonucleoside triphosphate diphosphohydrolase 8 (Homo sapiens) (UniProt Q5MY95); assay: Inhibition of human NTPDase8 assessed as amount of inorganic phosphate released using ATP as the substrate preincubated at 100 uM for 3 mins before substrate addition after 15 mins by malachite green reagent method; procedure, shortened: as §2
# T6 sequence (whole entry): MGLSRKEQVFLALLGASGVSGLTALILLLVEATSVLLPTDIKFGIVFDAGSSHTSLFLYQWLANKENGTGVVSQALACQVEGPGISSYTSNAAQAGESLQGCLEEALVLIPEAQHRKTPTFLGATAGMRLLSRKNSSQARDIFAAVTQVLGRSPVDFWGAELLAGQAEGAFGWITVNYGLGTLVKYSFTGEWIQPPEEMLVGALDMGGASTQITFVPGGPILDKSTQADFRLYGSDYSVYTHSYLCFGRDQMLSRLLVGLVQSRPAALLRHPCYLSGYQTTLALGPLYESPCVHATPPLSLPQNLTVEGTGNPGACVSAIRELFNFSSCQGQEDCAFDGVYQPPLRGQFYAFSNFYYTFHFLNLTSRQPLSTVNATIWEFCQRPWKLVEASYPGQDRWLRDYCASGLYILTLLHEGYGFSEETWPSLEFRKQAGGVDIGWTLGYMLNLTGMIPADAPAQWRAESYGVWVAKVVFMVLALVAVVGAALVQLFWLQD
# [9] = target: T7, Ectonucleoside triphosphate diphosphohydrolase 2 (Homo sapiens) (UniProt Q9Y5L3); assay: Inhibition of human NTPDase2 assessed as amount of inorganic phosphate released using ATP as the substrate preincubated at 100 uM for 3 mins before substrate addition after 15 mins by malachite green reagent method; procedure, shortened: as §2
# T7 sequence (whole entry): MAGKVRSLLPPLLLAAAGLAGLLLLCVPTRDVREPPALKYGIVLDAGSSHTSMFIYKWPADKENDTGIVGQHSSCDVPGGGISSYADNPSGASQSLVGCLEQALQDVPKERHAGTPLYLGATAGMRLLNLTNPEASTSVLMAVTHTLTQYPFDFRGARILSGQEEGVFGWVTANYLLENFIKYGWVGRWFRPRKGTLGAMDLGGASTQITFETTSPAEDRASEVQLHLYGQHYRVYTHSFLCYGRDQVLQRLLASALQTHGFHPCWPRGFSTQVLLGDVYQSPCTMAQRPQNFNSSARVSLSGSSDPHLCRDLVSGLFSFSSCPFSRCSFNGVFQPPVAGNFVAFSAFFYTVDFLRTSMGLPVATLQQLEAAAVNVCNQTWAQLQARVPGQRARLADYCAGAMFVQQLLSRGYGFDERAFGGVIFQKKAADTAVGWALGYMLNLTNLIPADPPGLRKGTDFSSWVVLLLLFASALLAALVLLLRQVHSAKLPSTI
SMILES,inhibition [1],inhibition [2],inhibition [3],inhibition [4],inhibition [5],inhibition [6],Ki [7],inhibition [8],inhibition [9]
B[P@](=O)(OC[C@H]1O[C@@H](n2cnc3c(N)nc(SC)nc32)[C@H](O)[C@@H]1O)OP(=O)(O)C(Cl)(Cl)P(=O)(O)O,41%,90%,41%,–,–,–,–,–,–
B[P@@](=O)(OC[C@H]1O[C@@H](n2cnc3c(N)nc(SC)nc32)[C@H](O)[C@@H]1O)OP(=O)(O)C(Cl)(Cl)P(=O)(O)O,90%,90%,90%,50%,50%,–,–,–,–
CSc1nc(N)c2ncn([C@@H]3O[C@H](COP(=O)(O)OP(=O)(O)C(F)(F)P(=O)(O)O)[C@@H](O)[C@H]3O)c2n1,41%,90%,41%,–,–,Active,37 µM,–,–
B[P@](=O)(OC[C@H]1O[C@@H](n2cnc3c(N)ncnc32)[C@H](O)[C@@H]1O)OP(=O)(O)C(Cl)(Cl)P(=O)(O)O,41%,90%,41%,–,–,Active,28 µM,–,–
B[P@](=O)(OC[C@H]1O[C@@H](n2cnc3c(N)nc(SC)nc32)[C@H](O)[C@@H]1O)OP(=O)(O)C(F)(F)P(=O)(O)O,41%,90%,41%,–,50%,–,–,30%,–
B[P@@](=O)(OC[C@H]1O[C@@H](n2cnc3c(N)nc(SC)nc32)[C@H](O)[C@@H]1O)OP(=O)(O)CP(=O)(O)O,–,80%,–,< 18%,< 18%,–,–,< 18%,< 18%
CSc1nc(N)c2ncn([C@@H]3O[C@H](COP(=O)(O)OP(=O)(O)CP(=O)(O)O)[C@@H](O)[C@H]3O)c2n1,–,66%,–,< 18%,< 18%,–,–,< 18%,< 18%
